Laboratory results as given in ChEMBL document CHEMBL6134795, “Mannich reaction mediated derivatization of chromones and their biological evaluations as putative multipotent ligands for the treatment of Alzheimer's disease” (RSC Med Chem, 2024).
Activity calls are given as the source filed them. The rule behind the calls is not given here.

Experiments:
Cholinesterase [1] = biological target: T1, Cholinesterase (Homo sapiens, UniProt P06276); test: Inhibition of recombinant BuChE (unknown origin) using BTCI as substrate at 20 uM preincubated for 30 mins followed by substrate addition by TECAN multiplate reader analysis relative to control
Outline: (§1)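 Ellman method as for AChE, using butyrylcholinesterase with BTCI as substrate. Enzyme and compound preincubated 30 min at 37 °C in a CO2 incubator, then DTNB and BTCI added; absorbance read at 417 nm. Screening at 20 μM as % inhibition; IC50 for compounds exceeding 50% inhibition at 20 μM. Triplicate.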

[2] = biological target: T2, Amine oxidase [flavin-containing] A (Homo sapiens, UniProt P21397); test: Inhibition of recombinant MAO-A (unknown origin) at 20 uM preincubated for 30 mins followed substrate addition by Amplex Red reagent based fluorescence analysis relative to control
T2 sequence (P21397 whole entry): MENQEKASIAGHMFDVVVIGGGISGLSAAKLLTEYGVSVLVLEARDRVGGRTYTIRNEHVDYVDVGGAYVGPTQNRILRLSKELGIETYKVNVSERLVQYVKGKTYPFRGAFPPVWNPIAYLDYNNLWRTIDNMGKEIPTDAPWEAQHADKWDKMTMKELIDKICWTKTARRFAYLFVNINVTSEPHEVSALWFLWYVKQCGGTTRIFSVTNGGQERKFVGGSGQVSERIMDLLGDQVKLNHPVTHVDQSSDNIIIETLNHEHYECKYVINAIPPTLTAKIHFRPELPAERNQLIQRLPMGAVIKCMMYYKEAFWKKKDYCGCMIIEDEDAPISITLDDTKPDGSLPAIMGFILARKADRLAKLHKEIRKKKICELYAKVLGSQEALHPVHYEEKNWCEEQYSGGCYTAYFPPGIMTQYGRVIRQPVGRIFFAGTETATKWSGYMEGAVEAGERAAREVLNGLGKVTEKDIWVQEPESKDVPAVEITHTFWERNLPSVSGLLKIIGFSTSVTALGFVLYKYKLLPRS
Outline: (§2)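 Recombinant MAO enzyme preincubated with compound 30 min at 37 °C; substrate, HRP and Amplex Red working solution then added; H2O2 formation read at 37 °C by fluorescence, ex 545/em 590 nm. Screening at 20 μM as % inhibition versus control; IC50 only for compounds above 50% inhibition at 20 μM; triplicate (n = 3).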

[3] = biological target: T3, Amine oxidase [flavin-containing] B (Homo sapiens, UniProt P27338); test: Inhibition of recombinant MAO-B (unknown origin) at 20 uM preincubated for 30 mins followed substrate addition by Amplex Red reagent based fluorescence analysis relative to control; outline: as §2
T3 sequence (P27338 whole entry): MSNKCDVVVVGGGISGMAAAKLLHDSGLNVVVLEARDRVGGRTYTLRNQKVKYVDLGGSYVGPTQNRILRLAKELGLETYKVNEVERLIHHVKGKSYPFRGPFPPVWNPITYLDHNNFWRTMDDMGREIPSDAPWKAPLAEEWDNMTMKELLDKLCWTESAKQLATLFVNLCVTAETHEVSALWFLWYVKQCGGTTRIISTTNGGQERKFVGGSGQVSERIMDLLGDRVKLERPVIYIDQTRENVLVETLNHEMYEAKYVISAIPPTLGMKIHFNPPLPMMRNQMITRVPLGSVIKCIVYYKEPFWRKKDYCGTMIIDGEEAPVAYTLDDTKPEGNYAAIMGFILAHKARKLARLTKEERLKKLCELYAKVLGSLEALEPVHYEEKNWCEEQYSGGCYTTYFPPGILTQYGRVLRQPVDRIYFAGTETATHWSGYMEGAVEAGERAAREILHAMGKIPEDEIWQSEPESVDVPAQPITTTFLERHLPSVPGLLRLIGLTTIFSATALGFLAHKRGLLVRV

[4] = biological target: Amyloid-beta precursor protein (Homo sapiens) (UniProt P05067); test: Inhibition of self-induced amyloid beta (1 to 42 residues) (unknown origin) aggregation at 20 uM incubated at 48 hrs by fluorimetry-based thioflavin T assay
Outline: (§3)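 Aβ1-42 pretreated with HFIP (1 mg mL−1) and dried, then incubated with compound (20 μM) at 37 °C for 24 h; an aliquot transferred and incubated further to 48 h. Glycine–NaOH buffer pH 8.0 with 5 μM ThT added; fluorescence read at 440–485 nm. % inhibition calculated against the Aβ-only control taken as 0%.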

[5] = biological target: Amyloid-beta precursor protein (Homo sapiens) (UniProt P05067); test: Inhibition of self-induced amyloid beta (1 to 42 residues) (unknown origin) aggregation at 20 uM incubated at 24 hrs by fluorimetry-based thioflavin T assay; outline: as §3
Cholinesterase [6] = biological target: T1, Cholinesterase; test: Inhibition of recombinant BuChE (unknown origin) using BTCI as substrate preincubated for 30 mins followed by substrate addition by TECAN multiplate reader analysis; outline: as §1
[7] = biological target: Amyloid-beta precursor protein (Homo sapiens) (UniProt P05067); test: Inhibition of self-induced amyloid beta (1 to 42 residues) (unknown origin) aggregation assessed as reduction in fibrils formation measured after 72 hrs by FE-SEM analysis
Outline: (§4)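 HFIP-pretreated Aβ1-42 incubated with or without inhibitor for 72 h; samples placed on carbon-coated copper grids, dried 1 h at 37 °C, imaged by FE-SEM. Glycine–NaOH buffer served as blank and Aβ alone as control.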

[8] = biological target: Amyloid-beta precursor protein (Homo sapiens) (UniProt P05067); test: Inhibition of self-induced amyloid beta (1 to 42 residues) (unknown origin) aggregation assessed as reduction in plaques formation measured after 72 hrs by FE-SEM analysis; outline: as §4
Acetylcholinesterase = Acetylcholinesterase (Homo sapiens, UniProt P22303); test: Inhibition of AChE (unknown origin)
Outline: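 Recombinant AChE (0.5 U ml-1) preincubated with compound for 30 min at 37 °C in a CO2 incubator. DTNB and acetylthiocholine substrate (AChSI) then added, and absorbance read at 417 nm. Screening at 20 μM as % inhibition; IC50 determined for compounds giving over 50% inhibition at 20 μM. Run in triplicate.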

Cholinesterase [9] = biological target: T1, Cholinesterase; test: Inhibition of BuChE (unknown origin); outline: as §1
[10] = biological target: T3, Amine oxidase [flavin-containing] B; test: Inhibition of MAO-B (unknown origin)

T1 sequence (P06276 whole entry): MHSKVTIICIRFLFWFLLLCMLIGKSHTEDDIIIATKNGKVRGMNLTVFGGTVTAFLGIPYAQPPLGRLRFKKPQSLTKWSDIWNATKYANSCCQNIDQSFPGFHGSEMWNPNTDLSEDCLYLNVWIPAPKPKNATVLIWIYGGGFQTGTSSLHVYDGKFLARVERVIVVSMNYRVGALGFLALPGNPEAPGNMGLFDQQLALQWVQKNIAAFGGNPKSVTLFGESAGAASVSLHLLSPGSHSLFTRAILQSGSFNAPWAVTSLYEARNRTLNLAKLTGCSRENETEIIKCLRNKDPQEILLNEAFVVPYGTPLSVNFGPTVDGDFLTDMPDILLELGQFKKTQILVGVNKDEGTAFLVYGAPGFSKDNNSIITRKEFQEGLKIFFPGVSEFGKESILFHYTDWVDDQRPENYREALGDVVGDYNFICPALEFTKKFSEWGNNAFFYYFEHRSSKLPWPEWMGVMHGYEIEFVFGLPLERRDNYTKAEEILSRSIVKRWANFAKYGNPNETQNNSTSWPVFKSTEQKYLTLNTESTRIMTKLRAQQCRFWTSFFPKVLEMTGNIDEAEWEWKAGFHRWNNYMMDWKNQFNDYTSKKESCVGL
Amyloid-beta precursor protein (Homo sapiens), sequence (P05067 whole entry, the tested form may be a part): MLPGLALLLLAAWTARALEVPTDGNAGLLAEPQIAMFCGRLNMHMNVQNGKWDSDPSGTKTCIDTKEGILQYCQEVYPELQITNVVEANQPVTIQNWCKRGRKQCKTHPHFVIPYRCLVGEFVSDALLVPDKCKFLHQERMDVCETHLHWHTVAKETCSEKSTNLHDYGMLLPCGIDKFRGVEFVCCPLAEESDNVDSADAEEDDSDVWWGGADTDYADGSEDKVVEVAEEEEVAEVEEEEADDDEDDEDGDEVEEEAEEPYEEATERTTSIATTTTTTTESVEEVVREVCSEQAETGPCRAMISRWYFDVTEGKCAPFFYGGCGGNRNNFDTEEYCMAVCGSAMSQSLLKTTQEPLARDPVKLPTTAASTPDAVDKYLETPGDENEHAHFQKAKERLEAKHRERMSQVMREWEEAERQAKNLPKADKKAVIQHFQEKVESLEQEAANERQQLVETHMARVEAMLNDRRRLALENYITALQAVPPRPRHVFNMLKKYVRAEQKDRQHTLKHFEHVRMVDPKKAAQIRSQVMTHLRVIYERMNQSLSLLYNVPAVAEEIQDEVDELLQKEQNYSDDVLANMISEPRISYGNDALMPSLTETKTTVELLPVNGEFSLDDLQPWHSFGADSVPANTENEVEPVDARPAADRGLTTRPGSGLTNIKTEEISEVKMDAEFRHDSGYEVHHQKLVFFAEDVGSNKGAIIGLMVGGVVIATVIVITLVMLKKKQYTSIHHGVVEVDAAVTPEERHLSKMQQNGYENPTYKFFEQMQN
Acetylcholinesterase, sequence (P22303 whole entry): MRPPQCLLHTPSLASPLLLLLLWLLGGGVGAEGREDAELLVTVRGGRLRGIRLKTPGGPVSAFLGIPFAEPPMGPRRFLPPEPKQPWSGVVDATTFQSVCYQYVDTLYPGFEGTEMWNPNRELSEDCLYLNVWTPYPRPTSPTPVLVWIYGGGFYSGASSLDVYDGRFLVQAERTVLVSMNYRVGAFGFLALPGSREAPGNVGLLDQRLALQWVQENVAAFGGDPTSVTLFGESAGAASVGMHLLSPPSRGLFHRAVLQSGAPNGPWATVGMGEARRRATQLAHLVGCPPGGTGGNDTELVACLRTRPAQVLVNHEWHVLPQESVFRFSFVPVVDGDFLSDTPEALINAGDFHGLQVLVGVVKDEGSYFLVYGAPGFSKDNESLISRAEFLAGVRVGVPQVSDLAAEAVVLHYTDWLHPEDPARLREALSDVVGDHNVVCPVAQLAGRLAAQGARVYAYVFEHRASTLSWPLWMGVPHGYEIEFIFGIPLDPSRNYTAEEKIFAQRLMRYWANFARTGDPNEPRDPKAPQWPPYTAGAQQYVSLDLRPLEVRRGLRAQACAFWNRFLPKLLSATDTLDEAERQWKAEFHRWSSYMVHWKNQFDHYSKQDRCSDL

| Compound | inhibition (Cholinesterase [1]) | inhibition at 20 µM [2] | inhibition at 20 µM [3] | inhibition [4] | inhibition [5] | other results |
| --- | --- | --- | --- | --- | --- | --- |
| C#CCCCOc1c(CN2CCN(Cc3ccccc3)CC2)cc(-c2cc(=O)c3ccccc3o2)cc1OC | 7.42% | 5.26% | 22.8% | 28.1% | 22.9% |  |
| C#CCOc1c(CN2CCOCC2)cc(-c2cc(=O)c3ccccc3o2)cc1CN1CCOCC1 | 9.03% |  | 36.5% | 23.3% | 14.4% |  |
| C#CCCCOc1c(CN2CCN(c3ccccc3)CC2)cc(-c2cc(=O)c3ccccc3o2)cc1OC | 1.69% | 2.6% | 13.1% |  |  |  |
| C#CCCOc1c(CN2CCN(c3ccccc3)CC2)cc(-c2cc(=O)c3ccccc3o2)cc1OC | 1.63% | 9.14% | 35.4% |  |  |  |
| C#CCCCOc1c(CN2CCc3ccccc3C2)cc(-c2cc(=O)c3ccccc3o2)cc1OC | 51.5% | 11.3% | 19.8% |  |  | IC50 (Cholinesterase [6]): 18.9 µM |
| C#CCCCOc1c(CN2CCCCC2)cc(-c2cc(=O)c3ccccc3o2)cc1OCC | 3.36% |  | 15.6% |  |  |  |
| Oc1ccc(/C=C/c2cc(O)cc(O)c2)cc1 |  |  |  |  |  | inhibition [7]: Active; inhibition [8]: Active |
| O=C(NCCC1CCN(Cc2ccccc2)CC1)c1coc2cc(OCc3ccccc3)ccc2c1=O |  |  |  |  |  | IC50 (Acetylcholinesterase): 370 nM; IC50 (Cholinesterase [9]): 5.24 µM; IC50 [10]: 272 nM |
| C#CCCOc1c(CN2CCOCC2)cc(-c2cc(=O)c3ccccc3o2)cc1OCC | 4.42% |  | 6.89% | 23.7% | 24.6% |  |
| C#CCCCOc1c(CN(C)Cc2ccccc2)cc(-c2cc(=O)c3ccccc3o2)cc1OC | 17.6% |  | 17.5% |  |  |  |
